# Experimental data as given in ChEMBL document CHEMBL5724801, “EUbOPEN Chemogenomics Library - Multiplex” (2024).
# Values joined by “and” are separate entries in the source; they are usually repeats but may differ in a detail not shown here. Identical values can stand only once.
# Assays:
# HEK-293T = assay: Multiplex assay against HEK293T; type: toxicity, cell-based; conditions: human
# Summary of the method: (§1)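 At seeding, live cells were stained with Hoechst33342, BioTracker Green Microtubule Cytoskeleton Dye, MitoTracker Red and Annexin V Alexa Fluor 680. After compound addition they were imaged on a CQ1 microscope at 37°C and 5% CO2, and CellPathfinder machine-learning gating sorted them into Hoechst high-intensity objects or normal cells, with normal cells further split into healthy, pyknosed or fragmented nuclei and pyknosed cells into mitotic or apoptotic. Tubulin, mitochondrial-mass and membrane-permeability phenotypes are given as per cents of cells with healthy nuclei.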
# U2OS = assay: Multiplex assay against U2OS; type: toxicity, cell-based; conditions: human; summary of the method: as §1
# [1] = 24 h, 10 µM, compound concentration 10 uM
# [2] = 48 h, 1 µM, compound concentration 1 uM
# [3] = 48 h, 10 µM, compound concentration 10 uM
# [4] = 12 h, 1 µM, compound concentration 1 uM
# [5] = 12 h, 10 µM, compound concentration 10 uM
# [6] = 24 h, 1 µM, compound concentration 1 uM
compound,measurement,setting,value
CC(C)Oc1ccc(F)c(-c2cnc(N)c(C(=O)Nc3cnccc3N3CCC[C@@H](C(=O)O)C3)n2)c1,Population Apoptotic (%),HEK-293T; [1],20.45% and 46.61%
same,Population Fragmented Nuclei (%),HEK-293T; [1],3.49% and 7.1%
same,Population Healthy Nuclei (%),HEK-293T; [1],62.4% and 28.42%
same,Population Hoechst High Intensity Objects (%),HEK-293T; [1],0.77% and 0%
same,Population Membrane Permeable-Phenotype (%),HEK-293T; [1],1.86% and 0%
same,Population Mitochondria Different-Phenotype (%),HEK-293T; [1],33.54% and 11.54%
same,Population Mitotic Cells (%),HEK-293T; [1],79.55% and 53.39%
same,Population Normal (%),HEK-293T; [1],99.23% and 100%
same,Population Pyknosed Nuclei (%),HEK-293T; [1],34.11% and 64.48%
same,Total Cell Count,HEK-293T; [1],260 and 183
same,Population Apoptotic (%),HEK-293T; [2],8.84% and 23.26%
same,Population Fragmented Nuclei (%),HEK-293T; [2],3.08% and 2.66%
same,Population Healthy Nuclei (%),HEK-293T; [2],77.03% and 51.6%
same,Population Hoechst High Intensity Objects (%),HEK-293T; [2],0.22% and 0%
same,Population Membrane Permeable-Phenotype (%),HEK-293T; [2],3.42% and 2.06%
same,Population Mitochondria Different-Phenotype (%),HEK-293T; [2],29.39% and 26.8%
same,Population Mitotic Cells (%),HEK-293T; [2],91.16% and 76.74%
same,Population Normal (%),HEK-293T; [2],99.78% and 100%
same,Population Pyknosed Nuclei (%),HEK-293T; [2],19.89% and 45.74%
same,Population Apoptotic (%),HEK-293T; [3],31.37% and 50.7%
same,Population Fragmented Nuclei (%),HEK-293T; [3],10.59% and 8.51%
same,Population Healthy Nuclei (%),HEK-293T; [3],74.41% and 53.72%
same,Population Hoechst High Intensity Objects (%),HEK-293T; [3],0.29% and 0.53%
same,Population Membrane Permeable-Phenotype (%),HEK-293T; [3],7.11% and 0.99%
same,Population Mitochondria Different-Phenotype (%),HEK-293T; [3],69.96% and 27.72%
same,Population Mitotic Cells (%),HEK-293T; [3],68.63% and 49.3%
same,Population Normal (%),HEK-293T; [3],99.71% and 99.47%
same,Population Pyknosed Nuclei (%),HEK-293T; [3],15% and 37.77%
same,Population Tubulin-Different-Phenotype (%),HEK-293T; [3],27.67% and 73.27%
same,Total Cell Count,HEK-293T; [3],341 and 189
same,Population Apoptotic (%),U2OS; [4],45.71% and 37.5%
same,Population Fragmented Nuclei (%),U2OS; [4],1.25% and 5.73%
same,Population Healthy Nuclei (%),U2OS; [4],90.02% and 84.08%
same,Population Hoechst High Intensity Objects (%),U2OS; [4],0%
same,Population Membrane Permeable-Phenotype (%),U2OS; [4],0.28% and 7.58%
same,Population Mitochondria Different-Phenotype (%),U2OS; [4],0% and 6.82%
same,Population Mitotic Cells (%),U2OS; [4],54.29% and 62.5%
same,Population Normal (%),U2OS; [4],100%
same,Population Pyknosed Nuclei (%),U2OS; [4],8.73% and 10.19%
same,Population Tubulin-Different-Phenotype (%),U2OS; [4],0.28% and 0%
same,Total Cell Count,U2OS; [4],401 and 157
same,Population Apoptotic (%),U2OS; [5],73.33% and 43.75%
same,Population Fragmented Nuclei (%),U2OS; [5],9.57% and 11.05%
same,Population Healthy Nuclei (%),U2OS; [5],83.25% and 79.65%
same,Population Hoechst High Intensity Objects (%),U2OS; [5],0%
same,Population Membrane Permeable-Phenotype (%),U2OS; [5],8.33% and 15.33%
same,Population Mitotic Cells (%),U2OS; [5],26.67% and 56.25%
same,Population Normal (%),U2OS; [5],100%
same,Population Pyknosed Nuclei (%),U2OS; [5],7.18% and 9.3%
same,Population Tubulin-Different-Phenotype (%),U2OS; [5],4.02% and 3.65%
same,Total Cell Count,U2OS; [5],418 and 172
same,Population Apoptotic (%),U2OS; [6],38.6% and 34.38%
same,Population Fragmented Nuclei (%),U2OS; [6],1.54% and 3.88%
same,Population Healthy Nuclei (%),U2OS; [6],87.45% and 80.58%
same,Population Hoechst High Intensity Objects (%),U2OS; [6],0%
same,Population Membrane Permeable-Phenotype (%),U2OS; [6],0.66% and 4.22%
same,Population Mitochondria Different-Phenotype (%),U2OS; [6],0% and 3.61%
same,Population Mitotic Cells (%),U2OS; [6],61.4% and 65.62%
same,Population Normal (%),U2OS; [6],100%
same,Population Pyknosed Nuclei (%),U2OS; [6],11% and 15.53%
same,Population Tubulin-Different-Phenotype (%),U2OS; [6],1.1% and 0%
same,Total Cell Count,U2OS; [6],518 and 206
same,Population Apoptotic (%),U2OS; [1],49.3% and 65.52%
same,Population Fragmented Nuclei (%),U2OS; [1],11.73% and 11.05%
same,Population Healthy Nuclei (%),U2OS; [1],74.16% and 73.68%
same,Population Hoechst High Intensity Objects (%),U2OS; [1],0%
same,Population Mitotic Cells (%),U2OS; [1],50.7% and 34.48%
same,Population Normal (%),U2OS; [1],100%
same,Population Pyknosed Nuclei (%),U2OS; [1],14.12% and 15.26%
same,Population Tubulin-Different-Phenotype (%),U2OS; [1],6.97% and 2.14%
same,Total Cell Count,U2OS; [1],503 and 190
same,Population Apoptotic (%),U2OS; [2],39.13% and 30.56%
same,Population Fragmented Nuclei (%),U2OS; [2],2.98% and 4.32%
same,Population Healthy Nuclei (%),U2OS; [2],86.85% and 84.57%
same,Population Hoechst High Intensity Objects (%),U2OS; [2],0% and 0.31%
same,Population Membrane Permeable-Phenotype (%),U2OS; [2],2.04% and 2.92%
same,Population Mitochondria Different-Phenotype (%),U2OS; [2],0% and 2.55%
same,Population Mitotic Cells (%),U2OS; [2],60.87% and 69.44%
same,Population Normal (%),U2OS; [2],100% and 99.69%
same,Population Pyknosed Nuclei (%),U2OS; [2],10.17% and 11.11%
same,Population Tubulin-Different-Phenotype (%),U2OS; [2],1.65% and 1.82%
same,Total Cell Count,U2OS; [2],905 and 325
same,Population Apoptotic (%),U2OS; [3],62.73% and 80.56%
same,Population Fragmented Nuclei (%),U2OS; [3],8.71% and 11.34%
same,Population Healthy Nuclei (%),U2OS; [3],63.24% and 58.4%
same,Population Hoechst High Intensity Objects (%),U2OS; [3],0%
same,Population Membrane Permeable-Phenotype (%),U2OS; [3],2.48% and 6.47%
same,Population Mitotic Cells (%),U2OS; [3],37.27% and 19.44%
same,Population Normal (%),U2OS; [3],100%
same,Population Pyknosed Nuclei (%),U2OS; [3],28.05% and 30.25%
same,Population Tubulin-Different-Phenotype (%),U2OS; [3],16.25% and 8.63%
same,Total Cell Count,U2OS; [3],574 and 238
